Hits are enriched below; roughly 3.5% of the tested compounds scored in any of these assays.
MrgX1 ag = agonists of human MrgX1 receptor, primary screen, HEK293 cells, Fluo-4 calcium flux | AID 588627, 2011 | actives 0.44% (n = 310,000) | B-score at 10 µM | Fluo-4 calcium fluorescence, agonist mode; active compounds read high | Mas-related G-protein coupled receptor member X1 (Homo sapiens), Q96LB2;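 active = calcium response B-score plate-corrected fluorescence ratio at least 3 library SD, with starting fluorescence B-score inside 5 SD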
Target sequence (Q96LB2 whole entry, looked up): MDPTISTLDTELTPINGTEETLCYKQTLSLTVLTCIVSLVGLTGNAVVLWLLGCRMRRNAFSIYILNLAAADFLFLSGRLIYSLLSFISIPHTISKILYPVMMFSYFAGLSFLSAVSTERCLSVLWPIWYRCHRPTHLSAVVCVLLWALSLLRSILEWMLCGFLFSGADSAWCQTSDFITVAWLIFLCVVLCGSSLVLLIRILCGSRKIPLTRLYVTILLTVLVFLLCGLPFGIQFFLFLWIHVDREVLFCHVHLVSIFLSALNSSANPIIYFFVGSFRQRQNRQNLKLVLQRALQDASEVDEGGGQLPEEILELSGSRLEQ
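System – MrgX1-expressing HEK293 cells · Incubation – cells plated overnight, dye loaded 0.5 h 37 °C, 0.5 h room temperature · Technique – kinetic Fluo-4 NW fluorescence of intracellular calcium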
RGS4 block = RGS4 inhibitors, primary screen, cell-based, HEK293 M3R inducible RGS4, calcium flux; Fluo-4 calcium flux; active compounds read high; triggered by carbachol at its EC20; Regulator of G-protein signaling 4 (Homo sapiens), P49798; B-score at 10 µM; actives 0.45% (n = 310,000); AID 463165, 2010;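 active = B-score, a plate-corrected calcium signal, over three deviations above library mean, with baseline fluorescence within five deviations of library mean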;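 also: RGS4 expression induced by doxycycline in cells with stable M3 receptor; B-score is computed from the integrated fluorescence ratio over baseline after carbachol; higher B-score means a larger calcium signal and so more RGS4 inhibition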
Target sequence (P49798 whole entry, looked up): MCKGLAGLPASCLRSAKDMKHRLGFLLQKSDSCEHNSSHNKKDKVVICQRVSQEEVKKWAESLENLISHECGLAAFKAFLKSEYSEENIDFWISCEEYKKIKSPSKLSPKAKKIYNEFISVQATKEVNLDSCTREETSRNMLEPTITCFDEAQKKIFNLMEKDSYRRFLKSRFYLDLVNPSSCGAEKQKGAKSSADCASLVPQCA
MrgX1 PAM = positive allosteric modulators of MrgX1, primary screen, HEK293 cells, Fluo-4 calcium flux. actives 0.63% (n = 310,000). B-score at 10 µM. FDSS; active compounds read high. Mas-related G-protein coupled receptor member X1 (Homo sapiens), Q96LB2;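 active = plate-corrected calcium response at least 3 library SD above typical, normal starting fluorescence, not activating the receptor alone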;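 also: compound read alongside a low EC10 to EC30 dose of BAM8-22 agonist; peak minus trough fluorescence over baseline measured at the second addition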
MrgX1 antagonist = antagonists of human MrgX1 receptor, primary screen, HEK293 cells, Fluo-4 calcium flux; actives 1.3% (n = 310,000); Mas-related G-protein coupled receptor member X1 (Homo sapiens), Q96LB2; B-score at 10 µM; BAM8-22 antagonism; active compounds read low;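 active = calcium-response B-score plate-corrected more than 3 library SD below zero, starting fluorescence within 5 deviations, no agonist response on first addition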;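 also: peak minus trough fluorescence over baseline after final BAM8-22 challenge near maximal dose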
RGS4 act = RGS4 potentiators or activators, primary screen, cell-based, HEK293 M3R inducible RGS4, calcium flux | carbachol calcium flux Fluo4; active compounds read low | B-score at 10 µM | actives 0.92% (n = 310,000) | AID 463111, 2010;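 active = B-score of the integrated calcium signal more than 4 SD below the library mean, with starting fluorescence not abnormally high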;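 also: negative B-score means reduced calcium response which marks RGS4 activation or potentiation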
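Material: M3R-expressing HEK293 line, RGS4 induced by doxycycline | Schedule: Overnight RGS4 induction, 30 min dye load 37 °C, 20 min compound RT | Measured by: Fluo4 fluorescence kinetic imaging of calcium | Read-out: Integrated calcium ratio converted to B score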
Numbers without * were called inactive; i = inactive; . = no result shown.

SMILES	MrgX1 ag	RGS4 block	MrgX1 PAM	MrgX1 antagonist	RGS4 act
CN(C)c1ccc(/C=N\Nc2ccccn2)cc1	i	i	i	i	i
COC(=O)C1C2C=CC3(CN(C(C)C)C(=O)C13)O2 (configuration not stated)	i	i	i	i	i
C[n+]1c2n(c3ccccc31)N=C(c1ccc(-c3ccccc3)cc1)CS2	i	i	i	-6.5*	i
CC(C)CC(=O)NC(NC(=S)Nc1sc2c(c1C#N)CCCC2)C(Cl)(Cl)Cl (configuration not stated)	i	i	i	-4.5*	i
COc1ccc(C2(O)CC3CCC(C2)N3c2cc(C)nc(-c3ccccc3)n2)cc1 (configuration not stated)	i	i	i	i	i
N#CC1=C(N)OC2=C(C(=O)CCC2)C12CCC1(CC2)OCCO1	i	i	i	i	i
COc1ccc(C(=O)NC2CCN(S(=O)(=O)c3ccc(F)cc3)CC2)cc1	i	i	i	i	i
CN1CCc2cc3c(c4c2[C@H]1[C@H](O)c1ccccc1-4)OCO3	i	i	i	i	-7.4*
CN(Cc1ccon1)C(=O)CCc1nnc(Cc2ccc(-c3ccccc3)cc2)o1	i	i	i	i	i
COc1ccc(OCc2cc(C(=O)NCCN3CCCc4ccccc43)no2)c(Cl)c1	i	i	i	i	-7.5*
CCOC(=O)C1(CCOc2ccccc2)CCN(Cc2ccc(COC)o2)CC1	32*	i	i	i	i
CCCCn1c(N)c(N(CC(C)C)C(=O)c2ccc(OCC3CCCO3)cc2)c(=O)[nH]c1=O (configuration not stated)	i	i	i	-6.2*	i
CCOc1ccccc1N(CC(=O)NCCSc1ccccn1)S(=O)(=O)c1ccc(C)cc1	i	i	i	i	i
C#CCOc1c(Br)cc(/C=N/O)cc1OCC	i	i	7.9*	i	i
Cc1cc(-c2cccs2)n[nH]1	i	i	i	i	i
CN(C)/C=C1\SC(=S)N(c2ccc(Br)cc2)C1=O	i	i	i	-4.9*	i
O=[N+]([O-])c1ccc(N/N=C/c2sc(N3CCOCC3)nc2-c2ccccc2)c(S(=O)(=O)Nc2ccc(Cl)cc2)c1	.	i	.	.	-7.5*
c1cc2c(cc1OCCNC1CCCC1)CCC2	i	i	i	i	i
Cc1cc(/C=C2/NC(=O)N(Cc3ccccc3F)C2=O)c(C)n1-c1ccccn1	i	i	i	i	i
CS(=O)(=O)N1N=C(c2ccc3nccnc3c2)CC1c1ccccc1 (configuration not stated)	i	i	6.5*	i	i
Cn1c(-c2nonc2N)nc2ccccc21	i	i	i	i	i
Cc1nn(S(=O)(=O)c2ccc(Cl)cc2)c(C)c1Sc1ccc([N+](=O)[O-])cc1	i	i	i	i	i
COC(=O)C(CC(=O)c1ccc(Br)cc1)n1ccnc1 (configuration not stated)	.	6.6*	.	.	i
CC(=O)Nc1ccc(S(=O)(=O)Nc2ccc(S(=O)(=O)N3CCCC3)cc2)cc1	i	i	i	i	i
CN(C)CC/C=C1\c2cc(F)ccc2CSc2ccccc21	i	i	i	i	-8.8*
SMILES	MrgX1 ag	RGS4 block	MrgX1 PAM	MrgX1 antagonist	RGS4 act
Cc1ccccc1NC(=O)c1ccc2c(c1)OCCO2	i	i	i	i	i
O=C(c1cccs1)N(c1ccc(Cl)cc1)C1C=CS(=O)(=O)C1 (configuration not stated)	i	i	i	i	i
COc1ccc(NC(=O)CN(Cc2ccccc2)S(C)(=O)=O)c(OC)c1	i	i	i	i	i
CCOc1ccc(N(C(=O)c2cnccn2)C(C(=O)NC2CCCCC2)c2ccc(O)cc2)cc1 (configuration not stated)	i	i	i	i	i
C=C(C(=O)O)C1CCC2(C)CCCC(C)(O)C2C1 (configuration not stated)	i	i	i	i	i
O=C(COC(=O)Cc1cn2ccsc2n1)Nc1nc2ccccc2s1	i	i	i	i	i
CC(C(=O)N(C)C1CCS(=O)(=O)C1)N1C(=O)/C(=C/c2cccs2)SC1=S (configuration not stated)	i	i	i	i	i
CCn1ccnc1CN1CCc2c([nH]c3ccccc23)C1C(C)(C)C (configuration not stated)	i	i	i	i	i
COc1ccccc1NS(=O)(=O)c1ccc(C)c(C(=O)NCCCN2CCCC2=O)c1	i	i	i	-9.1*	i
COc1ccc(/C=C/C(=O)Nc2ccccc2C)cc1S(=O)(=O)N1CCOCC1	i	i	8*	i	i
COc1ccc(-c2csc(NC(=S)NC(=O)c3cccs3)n2)cc1OC	.	i	.	.	-7.3*
O=C(COc1coc(CN2CCN(c3ccc(F)cc3)CC2)cc1=O)Nc1ccccc1	i	i	i	i	i
CCC1C(=O)NCCN1C(=O)CCc1nnc(CCc2ccc(OC)cc2)o1 (configuration not stated)	i	i	i	-5.7*	i
C/C(=C\C(=O)c1ccc(Br)cc1)Nc1ccc(Cl)cc1	i	i	i	i	-7.2*
O=C(Cn1nnc2ccccc2c1=O)NCCc1ccc(F)cc1	i	i	i	-5*	i
Nc1c2c3c(sc2nc(=O)n1N)CCCC3	i	i	i	i	i
Cc1c(C(=O)/C=C/c2cccs2)oc2ccc(F)cc12	i	i	i	-6*	i
CN1C(=O)/C(=C\C=C2/CCCN2C)N(C)C1=S	i	i	i	i	i
Cc1sc(NC(=O)c2ccco2)c(C(c2cccnc2)N2CCC(C)CC2)c1C (configuration not stated)	i	i	i	i	-7.9*
CCOc1cc(/C=C2/NC(=O)NC2=O)cc([N+](=O)[O-])c1O	i	i	i	-7.7*	i
Cc1cc(OC(=O)c2ccccc2Cl)cc(=O)n1C	i	i	10*	i	i
